Measurements from ChEMBL document CHEMBL6134796, “Development and Evaluation of Indole-Based Phospholipase D Inhibitors for Lung Cancer Immunotherapy” (J Med Chem, 2025).
The source made the active and inactive calls.

Tests used:
[1] = biological target: T1, Phospholipase D1 (Homo sapiens) (UniProt Q13393); assay: Inhibition of wild type PLD1 (unknown origin) overexpressed in human A549 cells; assay type: cell-based
T1 sequence (whole entry): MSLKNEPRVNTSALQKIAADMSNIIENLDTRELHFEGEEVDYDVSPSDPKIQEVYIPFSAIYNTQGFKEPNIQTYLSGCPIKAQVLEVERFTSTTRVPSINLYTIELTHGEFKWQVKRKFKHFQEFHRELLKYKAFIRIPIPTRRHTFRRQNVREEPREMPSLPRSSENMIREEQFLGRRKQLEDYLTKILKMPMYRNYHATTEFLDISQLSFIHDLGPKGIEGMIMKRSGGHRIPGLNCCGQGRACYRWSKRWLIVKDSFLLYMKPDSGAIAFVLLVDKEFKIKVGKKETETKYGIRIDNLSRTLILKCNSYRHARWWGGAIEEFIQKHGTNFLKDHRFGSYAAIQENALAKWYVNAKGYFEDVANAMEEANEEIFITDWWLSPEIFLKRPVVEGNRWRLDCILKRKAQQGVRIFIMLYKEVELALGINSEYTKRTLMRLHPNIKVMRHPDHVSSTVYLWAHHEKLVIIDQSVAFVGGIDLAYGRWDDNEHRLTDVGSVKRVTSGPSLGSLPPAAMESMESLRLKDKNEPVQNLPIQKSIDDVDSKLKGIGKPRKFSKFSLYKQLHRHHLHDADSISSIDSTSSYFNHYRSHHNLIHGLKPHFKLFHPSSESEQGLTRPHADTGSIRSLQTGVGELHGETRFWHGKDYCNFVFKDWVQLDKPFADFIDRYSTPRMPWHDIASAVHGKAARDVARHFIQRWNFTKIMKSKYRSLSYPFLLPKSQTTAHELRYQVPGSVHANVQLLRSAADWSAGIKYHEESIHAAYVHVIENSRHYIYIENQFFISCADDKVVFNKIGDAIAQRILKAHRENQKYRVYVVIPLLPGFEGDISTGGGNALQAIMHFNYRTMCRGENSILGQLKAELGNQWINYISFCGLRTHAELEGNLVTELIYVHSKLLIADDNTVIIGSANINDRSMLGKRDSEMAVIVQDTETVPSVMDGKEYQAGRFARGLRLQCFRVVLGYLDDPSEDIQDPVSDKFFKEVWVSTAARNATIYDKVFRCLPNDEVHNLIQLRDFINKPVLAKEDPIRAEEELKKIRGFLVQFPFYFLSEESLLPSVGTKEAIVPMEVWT
Procedure, shortened: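 A549 cells transfected with wild-type PLD1, labeled with [3H] myristic acid; PLD activity as [3H] phosphatidylbutanol formed by transphosphatidylation with 1-butanol, expressed as percent of total lipid cpm in PtdBut; alternatively, cells treated 1 h and read by Amplex Red kit (ex 540/em 590 nm); at least three independent experiments.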

A549 [2] = assay: Inhibition of colony formation in human A549 cells incubated for 48 hrs by crystal violet staining based analysis; assay type: functional, cell-based
Procedure, shortened: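 A549 cells seeded at 500 to 1,000 per well; compound added 48 h after seeding, then 48 h further incubation; medium changed every 3 days, kept 10 days total; fixed in 4% PFA 20 min, crystal violet 30 min; colonies counted by image analysis.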

A549 [3] = assay: Upregulation of CRT expression in human A549 cells by flow cytometry analysis; assay type: functional, cell-based
Procedure, shortened: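 A549 cells treated with compound; surface "eat-me" and "don't eat-me" signal proteins measured by flow cytometry; at least three independent experiments, mean ± SEM.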

[4] = tested on: Lewis lung carcinoma cell line; assay: Antitumor activity against mouse Lewis lung carcinoma cell line allografted in male C57BL/6 mouse model assessed as reduction in tumor formation at 10 mg/kg, po measured every other day for 3 weeks; assay type: functional, organism-based
Procedure, shortened: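 Syngeneic model: 6-week-old male C57BL/6 mice given 3 × 10^5 LLC cells in 50 μL PBS subcutaneously in the flank. At day 7, mice were randomized to vehicle PO daily or 10 mg/kg PO every other day for 3 weeks. Caliper volume was taken every 2 days as ([…])/2, with tumor weight at end. Spleen size and weight were recorded. Ki67 and cleaved caspase-3 were scored by IHC (DAB, hematoxylin).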

[5] = biological target: T2, Phospholipase D1 (Mus musculus) (UniProt Q9Z280); assay: In vivo inhibition of PLD1 in male C57BL/6 mouse allografted with mouse Lewis lung carcinoma cell line assessed as decrease in CD163+ anti-inflammatory M2 macrophage population at 10 mg/kg, po by immunofluorescence analysis; assay type: functional, organism-based
T2 sequence (whole entry): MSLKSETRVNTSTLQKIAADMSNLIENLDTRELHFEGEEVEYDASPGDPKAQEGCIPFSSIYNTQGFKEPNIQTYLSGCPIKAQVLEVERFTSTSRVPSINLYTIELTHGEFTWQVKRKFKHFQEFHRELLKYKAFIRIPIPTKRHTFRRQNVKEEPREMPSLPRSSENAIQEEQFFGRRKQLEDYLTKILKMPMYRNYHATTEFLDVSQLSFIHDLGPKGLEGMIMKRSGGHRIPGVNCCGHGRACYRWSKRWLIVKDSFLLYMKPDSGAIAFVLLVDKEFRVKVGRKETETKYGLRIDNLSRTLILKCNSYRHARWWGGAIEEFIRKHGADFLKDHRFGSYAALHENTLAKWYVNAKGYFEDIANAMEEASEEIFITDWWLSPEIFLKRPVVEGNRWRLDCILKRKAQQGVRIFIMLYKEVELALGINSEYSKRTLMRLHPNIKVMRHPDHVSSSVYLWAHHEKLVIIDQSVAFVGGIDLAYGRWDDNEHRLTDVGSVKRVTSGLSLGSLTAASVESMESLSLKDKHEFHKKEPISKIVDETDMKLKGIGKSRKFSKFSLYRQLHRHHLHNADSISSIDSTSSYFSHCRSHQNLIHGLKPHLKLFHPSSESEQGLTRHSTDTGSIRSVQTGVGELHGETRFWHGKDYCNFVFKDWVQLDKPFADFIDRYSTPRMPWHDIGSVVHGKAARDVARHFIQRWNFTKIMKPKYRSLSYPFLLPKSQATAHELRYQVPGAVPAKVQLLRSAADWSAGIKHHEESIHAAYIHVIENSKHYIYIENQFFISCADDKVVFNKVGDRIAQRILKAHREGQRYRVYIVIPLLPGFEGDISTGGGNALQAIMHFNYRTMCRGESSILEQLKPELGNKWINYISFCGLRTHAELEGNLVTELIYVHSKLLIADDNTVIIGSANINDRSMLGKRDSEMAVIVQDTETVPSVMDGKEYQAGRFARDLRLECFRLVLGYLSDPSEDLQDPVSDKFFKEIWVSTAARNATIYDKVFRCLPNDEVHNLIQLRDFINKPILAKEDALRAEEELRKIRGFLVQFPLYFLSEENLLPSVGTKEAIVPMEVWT
Procedure, shortened: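 Same LLC syngeneic C57BL/6 model, 10 mg/kg PO every other day for 3 weeks. Tumor tissues were stained by immunofluorescence for CD80+ and CD163+ cells, CD8+ T cells, and CD4+/IL-17+ and Treg populations. Nuclei were counterstained with 1 μM Hoechst 33342 and imaged by confocal microscopy.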

O=C(CCc1c[nH]c2ccccc12)Nc1cc(C(F)(F)F)cc(C(F)(F)F)c1
active: inhibition [1] | inhibition (A549 [2]) | Activity (A549 [3]) | Activity [4] | inhibition [5]
